From ChEMBL document CHEMBL3603782, “Antimalarial benzoheterocyclic 4-aminoquinolines: Structure-activity relationship, in vivo evaluation, mechanistic and bioactivation studies” (Bioorg Med Chem, 2015)
The source made the active and inactive calls. No cut-off for these calls is given here.

How the values were obtained:
Plasmodium berghei [1] = assay: Antimalarial activity against GFP-transfected Plasmodium berghei ANKA infected in mouse assessed as mean survival days at 10 mg/kg, po qd administered for 4 days; type: functional
Method in brief: (§1)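 Mice (n = 3) infected with GFP-transfected P. berghei ANKA. Compound given orally, dissolved in a vehicle containing ethanol and diluted 10× with water. Multi-dose arms were dosed once daily on four consecutive days (4, 24, 48, 72 h post-infection). Parasitaemia was measured by flow cytometry, detection limit 0.1%. Activity is % reduction relative to controls. Survival was followed for 30 days.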

[2] = Volume of distribution in C57Bl/6 mouse at 5 mg/kg, iv; type: ADME, organism-based; details: in vivo
Method in brief: (§2)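 C57Bl/6 mice, n = 3 per route. IV group dosed 5 mg/kg in DMSO, PEG, EtOH, PPG (2:6:1:7, v/v); tail-tip blood (20 µL) at 0.08, 0.5, 1, 3, 7 and 24 h. Oral group received a single 20 mg/kg gavage as a suspension in 0.5% HPMC in water; blood at 0.5, 1, 3, 5 and 24 h. Whole-blood LC–MS/MS (10–5000 ng/mL) after methanol protein precipitation; non-compartmental analysis.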

Plasmodium berghei [3] = assay: Antimalarial activity against GFP-transfected Plasmodium berghei ANKA infected in mouse assessed as mean survival days at 50 mg/kg, po; type: functional; method in brief: as §1
[4] = Elimination half life in C57Bl/6 mouse at 20 mg/kg, po; type: ADME, organism-based; details: in vivo, read-out: beta t1/2 (converted); method in brief: as §2
[5] = Tmax in C57Bl/6 mouse at 20 mg/kg, po; type: ADME, organism-based; details: in vivo; method in brief: as §2
CHO = assay: Cytotoxicity against CHO cells by MTT assay; type: cell-based; details: Cricetulus griseus
Method in brief: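 CHO cells, MTT assay. Stocks 20 mg/mL in DMSO, diluted in complete medium; undissolved samples tested as suspensions. Emetine served as reference (10-fold dilutions, 6 concentrations, lowest 0.001 µg/mL). IC50 derived from full dose–response curves by non-linear fitting.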

Plasmodium falciparum [6] = assay: Antiplasmodial activity against chloroquine-sensitive Plasmodium falciparum NF54 infected in human erythrocytes after 48 hrs by [3H]-hypoxanthine incorporation assay; type: functional, organism-based
Method in brief: (§3)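 Modified [3H]-hypoxanthine incorporation assay against P. falciparum NF54 (sensitive) and K1 (multidrug-resistant). Values are means of ≥2 or ≥3 independent experiments. The resistance index is the K1 IC50 divided by the NF54 IC50.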

Plasmodium berghei [7] = assay: Antimalarial activity against GFP-transfected Plasmodium berghei ANKA infected in mouse assessed as cure rate at 50 mg/kg, po qd administered for 4 days measured over 30 days; type: functional, organism-based
[8] = Cmax in C57Bl/6 mouse at 5 mg/kg, iv; type: ADME, organism-based; design: dose 5 mg/kg, route intravenous; details: in vivo; method in brief: as §2
Mus musculus [9] = assay: AUC in C57Bl/6 mouse at 5 mg/kg, iv; type: ADME, organism-based; details: in vivo; method in brief: as §2
Plasmodium berghei [10] = assay: Antimalarial activity against GFP-transfected Plasmodium berghei ANKA infected in mouse assessed as mean survival days at 50 mg/kg, po qd administered for 4 days; type: functional; method in brief: as §1
Plasmodium berghei [11] = assay: Antimalarial activity against GFP-transfected Plasmodium berghei ANKA infected in mouse assessed as reduction in parasitemia at 10 mg/kg, po qd administered for 4 days measured on day 4 post last dose by flow cytometric analysis relative to control; type: functional; design: scale not given: the % may be the effect or the level left
[12] = Oral bioavailability in C57Bl/6 mouse at 20 mg/kg; type: ADME, organism-based; details: in vivo; method in brief: as §2
[13] = Metabolic stability in human liver microsomes assessed as compound remaining at […] after 30 mins by HPLC-MS/MS analysis in presence of NADPH; type: ADME; details: read-out: Stability
Plasmodium falciparum [14] = assay: Antiplasmodial activity against multidrug-resistant Plasmodium falciparum K1 infected in human erythrocytes after 48 hrs by [3H]-hypoxanthine incorporation assay; type: functional, organism-based; method in brief: as §3
[15] = Elimination half life in C57Bl/6 mouse at 5 mg/kg, iv; type: ADME, organism-based; details: in vivo, read-out: beta t1/2 (converted); method in brief: as §2
Plasmodium berghei [16] = assay: Antimalarial activity against GFP-transfected Plasmodium berghei ANKA infected in mouse assessed as reduction in parasitemia at 50 mg/kg, po qd administered for 4 days measured on day 4 post last dose by flow cytometric analysis relative to control; type: functional; design: scale not given: the % may be the effect or the level left
[17] = Total clearance in C57Bl/6 mouse at 5 mg/kg, iv; type: ADME, organism-based; details: in vivo; method in brief: as §2
[18] = Cmax in C57Bl/6 mouse at 20 mg/kg, po; type: ADME, organism-based; design: dose 20 mg/kg, route oral; details: in vivo; method in brief: as §2
[19] = Metabolic stability in BALB/c mouse liver microsomes assessed as compound remaining at […] after 30 mins by HPLC-MS/MS analysis in presence of NADPH; type: ADME; details: read-out: Stability
[20] = Inhibition of beta haematin formation after 5 to 6 hrs by pyridine-ferrichrome method; type: physicochemical
Method in brief: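 Modified β-haematin inhibition assay. Compounds from DMSO stocks, 0–1000 µM final, in duplicate. NP-40 added (30.55 µM). Haematin suspension added to give 0.5 M acetate pH 4.8 and 100 µM haematin, then incubated 5–6 h at 37 °C. Free haeme detected with pyridine/H2O/acetone/0.2 M HEPES pH 7.4 reagent (final pyridine ~5% v/v) plus acetone, and absorbance read.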

Plasmodium falciparum [21] = assay: Resistance index, ratio of IC50 for multidrug-resistant Plasmodium falciparum K1 to IC50 for chloroquine-sensitive Plasmodium falciparum NF54; type: functional; method in brief: as §3
Mus musculus [22] = assay: AUC in C57Bl/6 mouse at 20 mg/kg, po; type: ADME, organism-based; details: in vivo; method in brief: as §2
Plasmodium berghei [23] = assay: Antimalarial activity against GFP-transfected Plasmodium berghei ANKA infected in mouse assessed as reduction in parasitemia at 50 mg/kg, po by flow cytometric analysis relative to control; type: functional; design: scale not given: the % may be the effect or the level left
[24] = Lipophilicity, log P of the compound; type: physicochemical; details: octanol/water
[25] = Selectivity index, ratio of IC50 for CHO cells to IC50 for chloroquine-sensitive Plasmodium falciparum NF54; type: toxicity, cell-based; details: hamster, read-out: Ratio IC50
Plasmodium falciparum [26] = assay: Antiplasmodial activity against Plasmodium falciparum W2 infected in human erythrocytes after 48 hrs by [3H]-hypoxanthine incorporation assay; type: functional, organism-based
Plasmodium falciparum [27] = assay: Resistance index, ratio of IC50 for multidrug-resistant Plasmodium falciparum K1 to IC50 for Plasmodium falciparum W2; type: functional
Plasmodium berghei [28] = assay: Antimalarial activity against GFP-transfected Plasmodium berghei ANKA infected in mouse assessed as mean survival days at 30 mg/kg, po qd administered for 4 days; type: functional; method in brief: as §1
Mus musculus [29] = assay: Toxicity in mouse infected with GFP-transfected Plasmodium berghei ANKA at 50 mg/kg, po qd administered for 4 days measured over 30 days; type: organism-based; details: in vivo, 720 h
Plasmodium berghei [30] = assay: Antimalarial activity against GFP-transfected Plasmodium berghei ANKA infected in mouse assessed as cure rate at 10 mg/kg, po qd administered for 4 days measured over 30 days; type: functional, organism-based

| Compound | MSD (Plasmodium berghei [1]) [days] | MSD (Plasmodium berghei [3]) [days] | IC50 (CHO) [µM] | IC50 (Plasmodium falciparum [6]) [nM] | Activity (Plasmodium berghei [7]) | MSD (Plasmodium berghei [10]) [days] | Activity (Plasmodium berghei [11]) [%] | remaining at 0.5 h [13] [%] | IC50 (Plasmodium falciparum [14]) [nM] | Activity (Plasmodium berghei [16]) [%] | remaining at 0.5 h [19] [%] | IC50 [20] [µM] | Ratio IC50 (Plasmodium falciparum [21]) | Activity (Plasmodium berghei [23]) [%] | logP [24] | selectivity ratio [25] | IC50 (Plasmodium falciparum [26]) [nM] | Ratio IC50 (Plasmodium falciparum [27]) | further results |
| --- | --- | --- | --- | --- | --- | --- | --- | --- | --- | --- | --- | --- | --- | --- | --- | --- | --- | --- | --- |
| Clc1ccc2c(Nc3ccc4oc(NCCCN5CCCCC5)nc4c3)ccnc2c1 | 15.7 | 14 | 10.6 | 10 | Active | >30 | 99.8 | 70 | 39 | 99.8 | 49 | 105 | 3.9 | 99.5 | 4.16 | 1060 | – | – | Vd [2]: 24.5 L/kg; half-life [4]: 654 min; Tmax [5]: 2.9 h; Cmax [8]: 2740 nM; AUC (Mus musculus [9]): 454 (umol/L).min; bioavailability [12]: 56%; half-life [15]: 600 min; clearance [17]: 28.3 mL/min/kg; Cmax [18]: 1010 nM; AUC (Mus musculus [22]): 1020 (umol/L).min |
| CCN(CC)Cc1cc(Nc2ccnc3cc(Cl)ccc23)ccc1O [AMODIAQUINE] | >30 | – | 147 | 4 | – | >30 | 100 | – | 8 | 99.9 | – | 43.5 | 2.5 | – | – | 36800 | 5 | 1.6 | – |
| CCN(CC)CCCC(C)Nc1ccnc2cc(Cl)ccc12 (stereo unspecified) [CHLOROQUINE] | 16 | – | – | – | – | – | 99.9 | – | – | – | – | – | – | – | – | – | – | – | MSD (Plasmodium berghei [28]): 24 days |
| CN(C)CCNc1nc2cc(Nc3ccnc4cc(Cl)ccc34)ccc2o1 | 24 | 13.7 | 7.59 | 12 | – | 29.3 | 99.9 | > 99 | 42 | 99.8 | > 99 | 363 | 3.5 | 99.5 | 3.38 | 633 | – | – | – |
| Clc1ccc2c(Nc3ccc4[nH]c(NCCN5CCOCC5)nc4c3)ccnc2c1 | – | – | – | – | – | – | – | – | 742 | – | – | – | – | – | – | – | 189 | 3.93 | – |
| Clc1ccc2c(Nc3ccc4oc(NCCN5CCCC5)nc4c3)ccnc2c1 | >30 | 23.3 | 4.9 | 15 | Active | >30 | 99.8 | 62 | – | 99.8 | 81 | 91.5 | 3.73 | 99.5 | – | 327 | – | 2.75 | Activity (Mus musculus [29]): Non-toxic; Activity (Plasmodium berghei [30]): Active |
